This is one part of a sample in which hits are shown more often than they occur.
CHOP inhibitor: inhibitors of CHOP promoter induction, primary screen, cell-based, unfolded protein response, luciferase reporter; CHO-K1 CHOP-promoter luciferase, tunicamycin-induced, 15-18 h; inhibition, % at 10 µM; hit rate 3.8% among 220,000;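 active means compounds that reduced the stress-induced luciferase reporter signal by more than about 70% of percent inhibition, limit read from the data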;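 further: 0% = tunicamycin plus vehicle and 100% = wells without tunicamycin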
CHOP UPR activ: activators of apoptotic CHOP UPR arm, primary screen, cell-based, CHO-CHOP luciferase reporter, luminescence, uHTS; UPR activation; percent of tunicamycin response over DMSO baseline; AID 449763, 2010; hit rate 0.34% among 330,000; activation, % at 10 µM;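 active means at 10 µM dose, activation of 40% or more, normalized to positive control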;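 further: 100% = tunicamycin at 10 µg/mL and 0% = DMSO alone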
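measured by = luciferase luminescence | assay system = CHO-CHOP cells, stable luciferase reporter of PERK-eIF2a-CHOP signalling | amount = 500 reporter cells seeded per well | timing = 6 h compound exposure at 37 °C after overnight seeding | controls = positive tunicamycin 10 µg/mL, negative DMSO alone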
B2AR ag: beta2AR agonists driving receptor internalization, primary screen, cell-based, FAP fluorogen, flow cytometry; Beta-2 adrenergic receptor (Homo sapiens), P07550; Am2.2-beta2AR cells; response, % (concentration not given with the values); hit rate 0.43% among 340,000;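 active means response above a set limit, near 3 SD of response in nonfluorescent compounds, cut at about 42% in these data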
Target sequence (P07550 whole entry, looked up): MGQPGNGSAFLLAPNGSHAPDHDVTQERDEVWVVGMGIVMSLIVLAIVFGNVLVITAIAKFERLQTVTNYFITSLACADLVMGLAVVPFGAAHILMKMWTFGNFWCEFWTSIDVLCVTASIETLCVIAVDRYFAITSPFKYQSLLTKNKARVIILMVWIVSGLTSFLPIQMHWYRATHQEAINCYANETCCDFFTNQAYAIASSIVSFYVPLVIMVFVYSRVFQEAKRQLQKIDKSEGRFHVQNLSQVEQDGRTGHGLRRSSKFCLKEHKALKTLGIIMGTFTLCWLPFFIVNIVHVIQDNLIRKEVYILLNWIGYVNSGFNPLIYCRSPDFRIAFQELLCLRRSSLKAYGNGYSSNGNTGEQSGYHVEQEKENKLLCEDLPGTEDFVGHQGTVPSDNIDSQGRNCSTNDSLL
XBP1 UPR activ: activators of adaptive XBP1 UPR arm, primary screen, cell-based, CHO-XBP1 luciferase reporter, luminescence, uHTS; IRE1-XBP1 UPR activation; percent of tunicamycin response, DMSO as zero; activation, % at 20 µM; hit rate 0.33% among 330,000; AID 463104, 2010;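 active means versus positive control, 20 µM dose yields 30% or more activation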;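 further: 100% = tunicamycin at 10 µg/mL and 0% = DMSO only wells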
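incubation = overnight seeding at 37 °C, 6 h compound treatment at 37 °C | assay system = CHO-XBP1 cells stably carrying IRE1-XBP1-driven luciferase reporter | input = 1000 cells per well | detection = luciferase luminescence | dosing = single point, 20 µM final compound, 1% DMSO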
VLA-4 inh: inhibition in human VLA-4 binding assay, primary screen, VLA-4 allosteric modulator project, MLPCN library, flow cytometry, VLA-4 expressing cells; Integrin alpha-4 (Homo sapiens), P13612; ligand binding flow cytometry; inhibition, % (about 7 µM as worked out from the volumes in the protocol); hit rate 0.2% among 330,000; in the data active means inhibition above about 50%
CHOP inh conf: retest of CHOP induction inhibitors, confirmation, cell-based; shares compounds with CHOP inhibitor; hit rate 45% among 2,100; CHO-CHOP promoter luciferase reporter, tunicamycin-induced, luminescence; inhibition, % at 10 µM;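 active means mean of three repeat readings of reporter signal inhibition above a set limit, cut at about 70% in these data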;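 further: 0% = tunicamycin plus vehicle and 100% = wells lacking tunicamycin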
Starred values were filed as active, the others as inactive; i = inactive; / = no result shown.

SMILES	CHOP inhibitor	CHOP UPR activ	B2AR ag	XBP1 UPR activ	VLA-4 inh	CHOP inh conf
Cn1c(=O)[nH]c(=O)c2[nH]c(N(Cc3ccccc3)Cc3ccccc3)nc21	111*	4	11	-2	8	114*
CCOc1cccc2cc(-c3nnc(NCc4ccco4)s3)c(=O)oc12	97*	6	22	3	-1	20
COc1ccc2nc3sc(C(=O)NCc4cccs4)c(N)c3cc2c1	102*	0	/	-2	11	9
COC(=O)[C@H](C(C)C)N(Cc1ccccc1)S(=O)(=O)CCN1CCN(c2ccccc2)CC1	/	2	2	1	/	/
CC1CCC(n2c(=S)[nH]c3ccccc3c2=O)CC1 (stereo not drawn)	103*	3	-15	4	4	104*
CCN(C(=O)COC(=O)c1cc([N+](=O)[O-])ccc1N1CCOCC1)C1CCCCC1	/	0	-2	2	-6	/
COc1ccc2[nH]c3c(c2c1)CCN1C(=O)C(CC(=O)NCc2ccco2)C[C@H](C(=O)N(C(C)C)C(C)C)[C@@]31C (stereo partly drawn)	/	3	-7	-2	/	/
CCN1CCN(CC(=O)Nc2c(OC)cccc2OC)CC1	/	2	10	2	18	/
CCOc1ccccc1N1CCN(S(=O)(=O)c2ccc3c4c(cccc24)C(=O)N3)CC1	99*	-1	-5	-1	0	9
O=C(NCc1nc(-c2ccc(C(F)(F)F)cc2)no1)Nc1ccc(OC(F)(F)F)cc1	100*	1	7	-7	0	106*
C/C(=N\NC1=NCCN1)c1ccc(N)c([N+](=O)[O-])c1	-22	2	-1	2	16	/
COc1ccc(N2C(=NC(=O)C3CCCCC3)SC3CS(=O)(=O)CC32)cc1OC (stereo not drawn)	/	1	-2	-4	6	/
COc1ccc2[nH]c3c(=O)n(/N=C/[C@H]4C(C)C=C(C)CC4C)c(=O)[nH]c3c2c1 (stereo partly drawn)	109*	2	3	1	3	16
Cc1ccc2c(c1)N(CC(=O)NC1CCCCCC1)C(=O)c1cccnc1O2	/	-1	-2	-3	18	/
COC(=O)/C=C/c1ccsc1NC(C)=O	-36	1	12	0	9	/
C/C(=N/NS(=O)(=O)c1cccc([N+](=O)[O-])c1)c1ccncc1	/	3	-6	-2	6	/
CC(=O)Oc1ccc(C(=O)N2c3ccccc3NC(=O)C2C)cc1 (stereo not drawn)	/	2	5	-3	-31	/
COc1ccc(NC(=O)C2CCN(C(=O)c3ccccc3)CC2)cc1OC	-12	1	0	-3	4	/
CCOC(=O)C1CC2=C(CCCC2=O)N(Cc2ccccc2)C1=O (stereo not drawn)	/	/	-4	/	/	/
O=C(O)CSCC(=O)Nc1ccc(C2CCCCC2)cc1	99*	-8	3	-5	-28	108*
COc1ccc2nc(N3C(=O)C(O)=C(C(=O)c4ccco4)C3c3ccc(C)o3)sc2c1 (stereo not drawn)	/	3	18	0	/	/
COCCCNC(=O)/C=C1\Sc2ccccc2N(Cc2ccccc2F)C1=O	-21	3	8	-1	27	/
Cc1ccccc1N=C(NOCc1ccccc1)c1nonc1N	100*	0	-1	-2	-12	32
CC(C)c1cc(=O)[nH]c(N2CCN(Cc3ccc4c(c3)OCO4)CC2)n1	/	-1	-9	-5	9	/
Cn1c(CS(=O)Cc2c(Cl)cccc2Cl)nnc1SCc1ccc(Cl)cc1 (stereo not drawn)	30	4	1	-2	-9	/
Cc1cc(O)c(NC(=S)NC(=O)c2ccc(-c3ccc(Cl)cc3)o2)cc1C	105*	2	19	-3	5	113*
CCN(CC)c1ccc(/C=C/c2ccc3ccc(OC)cc3[n+]2CC)cc1	/	27	-156	17	i	/
CC1=C(C(=O)OCc2ccccc2)C(c2ccc(Cl)cc2)NC(=O)N1CCCC(=O)O (stereo not drawn)	/	1	/	-1	2	/

From PubChem BioAssay
